From ChEMBL document CHEMBL4177578, “Synthesis, pharmacological activities and molecular docking studies of pyrazolyltriazoles as anti-bacterial and anti-inflammatory agents” (Bioorg Med Chem, 2017)
Active and inactive are the calls of the source. The rule behind the calls is not given here.

Experiments:
Type in all cases: functional
[1] = Anti-inflammatory activity using bovine serum albumin and egg albumin proteins incubated at 37 degC for 20 mins and then heated to 95 degC for 20 mins by UV-visible Spectrophotometry based protein denaturation method
Procedure, shortened: (§1)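 Albumin (bovine serum or egg) at 1% in 50 mM sodium phosphate buffer pH 6.4. Mixture is 0.1 ml test sample (1 mg/ml) plus 0.2 ml albumin, made to 5 ml with buffer. Held 37 °C for 20 min, then 95 °C for 20 min. Cooled to room temperature, turbidity read at 660 nm. % inhibition = (Abs control − Abs sample)/Abs control × 100. Triplicate, averaged.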

Staphylococcus aureus = assay: Antimicrobial activity against Staphylococcus aureus at 1 mg/ml incubated for 20 to 30 mins followed by incubation for 24 hrs at 37 degC by agar plate method
Procedure, shortened: (§2)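 Agar well diffusion on nutrient agar. Plates swabbed with 60 µL inoculum; 8 mm wells loaded with 100 µL of compound at 1.0 mg/mL. Held 20–30 min at 4 °C for diffusion, then 24 h at 37 °C. Inhibition zone diameter read in mm. Triplicate.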

Salmonella typhi [2] = assay: Antimicrobial activity against Salmonella typhi incubated for 12 to 16 hrs by tube dilution method; conditions: Salmonella enterica subsp. enterica serovar Typhi
Procedure, shortened: (§3)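 Broth tube dilution, two-fold serial dilutions from 500 to 1.9 µg/mL plus a drug-free control tube. Each tube inoculated with 1 mL culture at OD 0.2 (~McFarland standard), 37 °C for 12-16 h. Turbidity compared with the control tube. MIC is the lowest concentration giving complete growth inhibition.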

Salmonella typhi [3] = assay: Antimicrobial activity against Salmonella typhi at 1 mg/ml incubated for 20 to 30 mins followed by incubation for 24 hrs at 37 degC by agar plate method; conditions: Salmonella enterica subsp. enterica serovar Typhi
Procedure, shortened: (§4)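 Agar well diffusion on nutrient agar. Plates swabbed with 60 µL inoculum, 8 mm wells loaded with 100 µL sample at 1.0 mg/mL, streptomycin standard and control in separate wells. Plates held 20–30 min at 4 °C for diffusion, then 24 h at 37 °C. Zone diameter read in mm; triplicate.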

Salmonella typhi [4] = assay: Antimicrobial activity against Salmonella typhi incubated for 12 to 16 hrs followed by plating in nutrient agar by tube dilution method; conditions: Salmonella enterica subsp. enterica serovar Typhi
Procedure, shortened: (§5)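 After 12-16 h at 37 °C in tube dilution (500 to 1.9 µg/mL; 1 mL inoculum at OD 0.2), the culture from each tube was plated on nutrient agar. MBC is the concentration at which cells are completely killed.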

Micrococcus luteus [5] = assay: Antimicrobial activity against Micrococcus luteus at 1 mg/ml incubated for 20 to 30 mins followed by incubation for 24 hrs at 37 degC by agar plate method; procedure, shortened: as §2
Micrococcus luteus [6] = assay: Antimicrobial activity against Micrococcus luteus incubated for 12 to 16 hrs by tube dilution method
Procedure, shortened: (§6)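 Tube dilution, serial from 500 to 1.9 µg/mL, plus drug-free control tube. Each tube inoculated with 1 mL culture at OD 0.2, incubated 37 °C for 12–16 h. MIC is the lowest concentration with no growth by turbidity. MBC is found by plating each tube on nutrient agar: the lowest concentration at which all cells are killed.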

Micrococcus luteus [7] = assay: Antimicrobial activity against Micrococcus luteus incubated for 12 to 16 hrs followed by plating in nutrient agar by tube dilution method; procedure, shortened: as §6
Salmonella paratyphi [8] = assay: Antimicrobial activity against Salmonella paratyphi incubated for 12 to 16 hrs by tube dilution method; conditions: Salmonella enterica subsp. enterica serovar Paratyphi A; procedure, shortened: as §3
Salmonella paratyphi [9] = assay: Antimicrobial activity against Salmonella paratyphi incubated for 12 to 16 hrs followed by plating in nutrient agar by tube dilution method; conditions: Salmonella enterica subsp. enterica serovar Paratyphi A; procedure, shortened: as §5
[10] = Anti-inflammatory activity at 50 ug/ml using bovine serum albumin and egg albumin proteins incubated at 37 degC for 20 mins and then heated to 95 degC for 20 mins by UV-visible Spectrophotometry based protein denaturation method; procedure, shortened: as §1
[11] = Anti-inflammatory activity at 100 ug/ml using bovine serum albumin and egg albumin proteins incubated at 37 degC for 20 mins and then heated to 95 degC for 20 mins by UV-visible Spectrophotometry based protein denaturation method; procedure, shortened: as §1
Salmonella paratyphi [12] = assay: Antimicrobial activity against Salmonella paratyphi at 1 mg/ml incubated for 20 to 30 mins followed by incubation for 24 hrs at 37 degC by agar plate method; conditions: Salmonella enterica subsp. enterica serovar Paratyphi A; procedure, shortened: as §4

| Compound | IC50 [1] | diameter of the inhibition zone (DIZ) (Staphylococcus aureus) | MIC (Salmonella typhi [2]) | diameter of the inhibition zone (DIZ) (Salmonella typhi [3]) | MBC (Salmonella typhi [4]) | diameter of the inhibition zone (DIZ) (Micrococcus luteus [5]) | MIC (Micrococcus luteus [6]) | MBC (Micrococcus luteus [7]) | MIC (Salmonella paratyphi [8]) | MBC (Salmonella paratyphi [9]) | inhibition [10] | inhibition [11] | diameter of the inhibition zone (DIZ) (Salmonella paratyphi [12]) |
| --- | --- | --- | --- | --- | --- | --- | --- | --- | --- | --- | --- | --- | --- |
| [N-]=[N+]=NCc1cn(-c2ccccc2)nc1-c1ccc(Cl)cc1Cl | Not Active | inactive | inactive | inactive | inactive | inactive | inactive | inactive | inactive | inactive | inactive | inactive | inactive |
| CCOC(=O)c1nnn(Cc2cn(-c3ccccc3)nc2-c2ccc(OC)cc2)c1C(=O)OCC | Not Active | inactive | inactive | inactive | inactive | inactive | inactive | inactive | inactive | inactive | inactive | inactive | inactive |
| Cc1ccc(-c2nn(-c3ccccc3)cc2Cn2cc(-c3ccccc3)nn2)cc1 | Not Active | inactive | inactive | inactive | inactive | inactive | inactive | inactive | inactive | inactive | inactive | inactive | inactive |
| c1ccc(-c2cn(Cc3cn(-c4ccccc4)nc3-c3ccccc3)nn2)cc1 | Not Active | inactive | inactive | inactive | inactive | inactive | inactive | inactive | inactive | inactive | inactive | inactive | inactive |
| CCOC(=O)c1nnn(Cc2cn(-c3ccccc3)nc2-c2ccc(Cl)cc2)c1C(=O)OCC | Not Active | inactive | inactive | inactive | inactive | inactive | inactive | inactive | inactive | inactive | inactive | inactive | inactive |
| Cc1ccc(-c2nn(-c3ccccc3)cc2CN=[N+]=[N-])cc1 | Not Active | inactive | inactive | inactive | inactive | inactive | inactive | inactive | inactive | inactive | inactive | inactive | inactive |
| COC(=O)c1nnn(Cc2cn(-c3ccccc3)nc2-c2ccc(OC)cc2)c1C(=O)OC | Not Active | inactive | inactive | inactive | inactive | inactive | inactive | inactive | inactive | inactive | inactive | inactive | inactive |
| COC(=O)c1nnn(Cc2cn(-c3ccc(Cl)cc3)nc2-c2ccccc2)c1C(=O)OC | Not Active | inactive | inactive | inactive | inactive | inactive | inactive | inactive | inactive | inactive | inactive | inactive | inactive |
| CN(C)c1ccc(-c2cn(Cc3cn(-c4ccccc4)nc3-c3ccccc3)nn2)cc1 | Not Active | inactive | inactive | inactive | inactive | inactive | inactive | inactive | inactive | inactive | inactive | inactive | inactive |
| CCOC(=O)c1nnn(Cc2cn(-c3ccc(Cl)cc3)nc2-c2ccccc2)c1C(=O)OCC | Not Active | inactive | inactive | inactive | inactive | inactive | inactive | inactive | inactive | inactive | inactive | inactive | inactive |
| COc1ccc(-c2nn(-c3ccccc3)cc2Cn2cc(-c3ccccc3)nn2)cc1 | Not Active | inactive | inactive | inactive | inactive | inactive | inactive | inactive | inactive | inactive | inactive | inactive | inactive |
| CCOC(=O)c1nnn(Cc2cn(-c3ccc(C)cc3)nc2-c2ccccc2)c1C(=O)OCC | Not Active | inactive | inactive | inactive | inactive | inactive | inactive | inactive | inactive | inactive | inactive | inactive | inactive |
| Cc1ccc(-n2cc(CN=[N+]=[N-])c(-c3ccccc3)n2)cc1 | Not Active | inactive | inactive | inactive | inactive | inactive | inactive | inactive | inactive | inactive | inactive | inactive | inactive |
| Cc1ccc(-c2cn(Cc3cn(-c4ccccc4)nc3-c3ccccc3)nn2)cc1 | Not Active | inactive | inactive | inactive | inactive | inactive | inactive | inactive | inactive | inactive | inactive | inactive | inactive |
